Measured values published in ChEMBL document CHEMBL1125833, “Anxiolytic properties of certain annelated [1,2,4]triazolo[1,5-c]pyrimidin-5(6H)-ones” (J Med Chem, 1991).

Tests used:
[1] = target: GABA-A receptor; anion channel; test: Displacement of [3H]flunitrazepam (FNZ) from GABA-A benzodiazepine receptor in rat forebrain
[2] = target: GABA-A receptor; anion channel (Rattus norvegicus) (UniProt O09028+P15431+P18506+P18508+P19969+P20236+P23574+P23576+P28471+P28473+P30191+P62813+P63079+P63138+Q91ZM7+Q9ES14); test: GABA ratio measured by the IC50 in the absence of GABA compared to the IC50 in the presence of GABA in rats.
How it was run: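 Modified [3H]flunitrazepam binding in rat forebrain, with IC50 measured with and without GABA. Ratio = IC50 without GABA divided by IC50 with GABA.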

Rattus norvegicus [3] = organism: Rattus norvegicus; test: Anxiolytic response measured by antagonism of pentylenetetrazole discriminative stimuli in rats.; type: functional
How it was run: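 Rats trained to discriminate a subconvulsant dose of pentylenetetrazole (PTZ) from vehicle. Test compound given 30 min before the PTZ dose. Antagonism of the PTZ stimulus is scored as the anxiolytic response. ED50 values by probit analysis, with 95% confidence limits.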

Rattus norvegicus [4] = test: Compound tested for its effect on Nonconflict (VI) operant responding of rats at a dose of 3.0 mg/Kg administered perorally.; type: functional
How it was run: (§1)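 Cook-Davidson conflict procedure in rats given oral doses. Rats lever-press for milk reward with shock (conflict, FR) and without shock (nonconflict, VI). Value is % change in response rate, with significance set at P < 0.05. The minimally effective oral dose is taken as the dose raising conflict responding or lowering VI responding.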

Rattus norvegicus [5] = test: Compound tested for its effect on conflict (FR) operant responding of rats at a dose of 3.0 mg/Kg administered perorally.; type: functional; how it was run: as §1
Rattus norvegicus [6] = test: Compound tested for its effect on Nonconflict (VI) operant responding of rats at a dose of 1.0 mg/Kg administered perorally.; type: functional; how it was run: as §1
Rattus norvegicus [7] = test: Minimal effective oral dose to cause VI response decrement in rats.; type: functional; how it was run: as §1
Rattus norvegicus [8] = test: Minimal effective oral dose to cause increase in conflict response in rats after po administration.; type: functional; how it was run: as §1
Rattus norvegicus [9] = test: Compound tested for its effect on conflict (FR) operant responding of rats at a dose of 1.0 mg/Kg administered perorally.; type: functional; how it was run: as §1
Rattus norvegicus [10] = test: Compound tested for its effect on Nonconflict(VI) operant responding of rats at a dose of 10.0 mg/kg administered perorally.; type: functional; details: route oral; how it was run: as §1
Rattus norvegicus [11] = test: Compound tested for its effect on Nonconflict(VI) operant responding of rats at a dose of 3.0 mg/kg administered perorally.; type: functional; details: route oral; how it was run: as §1
Rattus norvegicus [12] = test: Compound tested for its effect on Nonconflict(VI) operant responding of rats at a dose of 30.0 mg/kg administered perorally.; type: functional; details: route oral; how it was run: as §1
Rattus norvegicus [13] = test: Compound tested for its effect on conflict(FR) operant responding of rats at a dose of 10.0 mg/kg administered perorally.; type: functional; details: route oral; how it was run: as §1
Rattus norvegicus [14] = test: Compound tested for its effect on conflict(FR) operant responding of rats at a dose of 3.0 mg/kg administered perorally.; type: functional; details: route oral; how it was run: as §1
Rattus norvegicus [15] = test: Compound tested for its effect on conflict(FR) operant responding of rats at a dose of 30.0 mg/kg administered perorally.; type: functional; details: route oral; how it was run: as §1
Rattus norvegicus [16] = test: Minimal effective oral dose to cause ethanol interaction in rats.; type: functional
How it was run: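 Rotorod test of ethanol interaction in male Wistar (Crl:(WI)BR) rats, 130–160 g. Vehicle or test compound (0, 1, 3, 10 mg/kg) given orally 30 min before ethanol. Graded ethanol doses given ip 30 min before rotorod testing. Ethanol ED50 reported with confidence limits, P < 0.05.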

Rattus norvegicus [17] = test: Compound tested for its effect on Nonconflict (VI) operant responding of rats at a dose of 30.0 mg/Kg administered perorally.; type: functional; how it was run: as §1
Rattus norvegicus [18] = test: Compound tested for its effect on conflict (FR) operant responding of rats at a dose of 10.0 mg/Kg administered perorally.; type: functional; how it was run: as §1
Rattus norvegicus [19] = test: Compound tested for its effect on conflict (FR) operant responding of rats at a dose of 30.0 mg/Kg administered perorally.; type: functional; how it was run: as §1
Rattus norvegicus [20] = test: Compound tested for its effect on Nonconflict (VI) operant responding of rats at a dose of 10.0 mg/Kg administered perorally.; type: functional; how it was run: as §1
Rattus norvegicus [21] = test: Anxiolytic response at 30 mg/Kg measured by antagonism of pentylenetetrazole discriminative stimuli in rats.; type: functional
Rattus norvegicus [22] = test: Compound tested for its effect on Nonconflict(VI) operant responding of rats at a dose of 1.0 mg/kg administered perorally.; type: functional; details: route oral; how it was run: as §1
Rattus norvegicus [23] = test: Compound tested for its effect on conflict(FR) operant responding of rats at a dose of 1.0 mg/kg administered perorally.; type: functional; details: route oral; how it was run: as §1
Rattus norvegicus [24] = test: Compound tested for its effect on conflict (FR) operant responding of rats at a dose of 30.0 mg/Kg administered perorally; type: functional; how it was run: as §1

SMILES	IC50 [1]	GABA ratio [2]	ED50 (Rattus norvegicus [3])	MED (Rattus norvegicus [8])	other results
CCOC(=O)N1CCc2nc(O)n3nc(-c4ccccc4F)nc3c2C1	12.1 nM	1.1			
Oc1nc2c(c3nc(-c4ccc[nH]4)nn13)CN(Cc1ccccc1)CC2	7.6 nM	1.65	17.3 mg/kg		
Oc1nc2c(c3nc(-c4ccccc4Cl)nn13)CN(Cc1ccccc1)CC2	1.7 nM	1.4	0.5 mg/kg	3 mg/kg	Change in response rate (Rattus norvegicus [4]): -40%; Change in response rate (Rattus norvegicus [5]): 58%; Change in response rate (Rattus norvegicus [6]): 1%; MED (Rattus norvegicus [7]): 3 mg/kg; Change in response rate (Rattus norvegicus [9]): 18%
Oc1nc2c(c3nc(-c4ccccn4)nn13)CN(Cc1ccccc1)CC2	20.6 nM	1.6	26 mg/kg		
CC(C)N1CCc2nc(O)n3nc(-c4ccccc4F)nc3c2C1	105 nM				
O=C(Cc1ccccc1)N1CCc2nc(O)n3nc(-c4ccccc4F)nc3c2C1	140 nM				
CN1C(=O)CN=C(c2ccccc2)c2cc(Cl)ccc21 [DIAZEPAM]			1.23 mg/kg	10 mg/kg	Change in response rate (Rattus norvegicus [10]): 30%; Change in response rate (Rattus norvegicus [11]): 4%; Change in response rate (Rattus norvegicus [12]): -2%; Change in response rate (Rattus norvegicus [13]): 425%; Change in response rate (Rattus norvegicus [14]): 159%; Change in response rate (Rattus norvegicus [15]): 257%; MED (Rattus norvegicus [7]): 10 mg/kg; MED (Rattus norvegicus [16]): 5 mg/kg
Oc1nc2c(c3nc(-c4ccccc4F)nn13)CCCCC2	7.2 nM		4.4 mg/kg	10 mg/kg	Change in response rate (Rattus norvegicus [4]): 11%; Change in response rate (Rattus norvegicus [17]): 49%; Change in response rate (Rattus norvegicus [18]): 232%; Change in response rate (Rattus norvegicus [5]): 79%; Change in response rate (Rattus norvegicus [19]): 236%; Change in response rate (Rattus norvegicus [20]): 53%; MED (Rattus norvegicus [7]): 10 mg/kg
Oc1nc2c(c3nc(-c4ccccc4F)nn13)CCC2	4.7 nM				
Cc1ccc(S(=O)(=O)N2CCc3nc(O)n4nc(-c5ccccc5F)nc4c3C2)cc1	1.77 nM	0.99			
CCN1CCc2nc(O)n3nc(-c4ccccc4F)nc3c2C1	150 nM				
COC(=O)CN1CCc2nc(O)n3nc(-c4ccccc4F)nc3c2C1	27 nM	1.06			inhibition in vivo at 30 mg/kg (Rattus norvegicus [21]): 12%
Oc1nc2c(c3nc(-c4cccc(F)c4)nn13)CN(Cc1ccccc1)CC2	2.4 nM	1.6			
Oc1nc2c(c3nc(-c4ccccc4F)nn13)CN(Cc1ccccc1)CC2	0.44 nM	1.06	0.66 mg/kg	10 mg/kg	Change in response rate (Rattus norvegicus [22]): 0%; Change in response rate (Rattus norvegicus [10]): -44%; Change in response rate (Rattus norvegicus [11]): -13%; Change in response rate (Rattus norvegicus [12]): -52%; Change in response rate (Rattus norvegicus [23]): 19%; Change in response rate (Rattus norvegicus [13]): 206%; Change in response rate (Rattus norvegicus [14]): 173%; Change in response rate (Rattus norvegicus [15]): 282%; MED (Rattus norvegicus [7]): 30 mg/kg
Oc1nc2c(c3nc(-c4ccccc4F)nn13)CCCC2	1.7 nM		2.4 mg/kg	30 mg/kg	Change in response rate (Rattus norvegicus [17]): 1%; Change in response rate (Rattus norvegicus [24]): 132%
NC(=O)N1CCc2nc(O)n3nc(-c4ccccc4F)nc3c2C1	67 nM	0.74			
